{"source": "PubChem BioAssay AID1885", "about": "(Broad Institute, 2009)", "note": "Where “and” joins values, the source holds several entries; their conditions need not be identical. Equal values may be shown once. The campaign covered roughly 300,000 compounds. About 4,400 (1.5%) were called active. This is one part of a sample in which actives are shown more often than they occur.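 How the source made its calls: active means mean inhibition across valid replicates above about 55% (limit read from the data); inconclusive means mean below that limit but half or more replicates reach it; inactive means mean below it, under half of replicates reach it.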 Some structures have more than one record in an assay (separate samples or runs), and their calls can disagree."}
{"experiment": "Trypanosoma cruzi replication blockers in host cells – luminescence, NIH3T3 host cells, primary screen (AID 1885);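 further: signal also drops with host cell toxicity which is not excluded here; 0% = plate median of DMSO wells and 100% = zero luminescence signal; higher percent means less beta-gal luminescence so fewer parasites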", "settings": "T. cruzi beta-gal in NIH3T3, luminescence, 90 h; stronger effect = higher value; concentration not given here", "in_short": "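Test system: β-gal T. cruzi (Tulahuen C4) inside NIH/3T3 cells / Quantity: 5,000 cells/well / Measured by: luminescence from GalScreen with 0.05% NP40, read after 60 min / Medium: DMEM plus 2% FBS / Measure: parasite load inhibition, % / Reagent: Tulahuen C4 trypomastigotes, 5000/well / Schedule: co-culture of at least 90 h after 3 h attachment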"}
{"smiles": "O=C(CCC1CCCN(C(=O)c2ccc(F)c(F)c2)C1)N1CCN(c2ccccn2)CC1", "note": "(configuration not stated)", "inhibition": "9.19% (inactive)"}
{"smiles": "CCc1cc(C(N)=O)c(NC(=O)c2ccc(OC)cc2)s1", "inhibition": "15.5% (inactive)"}
{"smiles": "Cc1ccc(C(=O)OC(C)CN2CCOCC2)cc1", "note": "(configuration not stated)", "inhibition": "-11.2% (inactive)"}
{"smiles": "O=C(COc1ccccc1)Nc1ccc(F)cc1", "inhibition": "-10.9% (inactive)"}
{"smiles": "C/C(=N\\NC(=O)Cc1ccc(Cl)cc1)c1ccccn1", "inhibition": "64.9% (active)"}
{"smiles": "CCc1ccc(Oc2nc([N+](=O)[O-])nn2C)cc1", "inhibition": "66.5% (active)"}
{"smiles": "CC1(c2ccccc2)NC(=O)N(CC(=O)Nc2cc(Cl)ccc2N2CCOCC2)C1=O", "note": "(configuration not stated)", "inhibition": "5.62% (inactive)"}
{"smiles": "O=c1oc(/C=C/c2ccccc2)nc2ccccc12", "inhibition": "-17.7% (inactive)"}
{"smiles": "CCc1noc(C)c1C(=O)NNC(=O)c1ccc(F)cc1", "inhibition": "-6.32% (inactive)"}
{"smiles": "COc1ccc(S(=O)(=O)N2CCOC23CCN(S(=O)(=O)c2ccc([N+](=O)[O-])cc2)CC3)cc1", "inhibition": "61.5% (active)"}
{"smiles": "CC(=O)c1sc(N/N=C/c2ccc(C(C)C)cc2)nc1C", "inhibition": "65.4% (active)"}
{"smiles": "N#CCCN(C(=O)COC(=O)c1ccc(S(=O)(=O)N2CCCCCC2)cc1)c1ccccc1", "inhibition": "-2.09% (inactive)"}
{"smiles": "CCNS(=O)(=O)c1ccc(NC(=O)Nc2cccc(C(F)(F)F)c2)cc1", "inhibition": "61.3% (active)"}
{"smiles": "CC(=O)N(CCCN(C)C)c1nc2ccc(C)cc2s1", "inhibition": "57.7% (active)"}
{"smiles": "CCN(CC)S(=O)(=O)c1ccc(C(=O)N2CCN(C3=NS(=O)(=O)c4ccccc43)CC2)cc1", "inhibition": "0.744% (inactive)"}
{"smiles": "CC1CN(S(=O)(=O)c2ccc(C(=O)NN3CCN(C)CC3)cc2)CC(C)O1", "note": "(configuration not stated)", "inhibition": "6.61% (inactive)"}
{"smiles": "CCN1CCN(CCNC(=O)c2ccc(/C=C3/Sc4ccccc4N(Cc4cccc(C)c4)C3=O)cc2)CC1", "inhibition": "59% (active)"}
{"smiles": "O=S(=O)(O)Oc1c[nH]c2ccccc12", "inhibition": "-8.75% (inactive)"}
{"smiles": "Cc1ccccc1N1CCN(CCCOc2ccc3c(C)cc(=O)oc3c2)CC1", "inhibition": "60% (active)"}
{"smiles": "CCCC1(C(=O)OCC)NC(c2ccc(N(C)C)cc2)C2C(=O)N(c3ccc4c(c3)OCCO4)C(=O)C21", "note": "(configuration not stated)", "inhibition": "-15% (inactive)"}
{"smiles": "CC1(C)O[C@H]2CC(=O)OCC23[C@H]2CC[C@@]4(C)[C@H](c5ccoc5)OC(=O)[C@H]5O[C@]54[C@]2(C)C(=O)C[C@@H]13", "note": "(some centres not stated)", "inhibition": "-3.05% (inactive)"}
{"smiles": "CCN1CCN(CCNC(=O)c2ccc3c(c2)NC(=O)/C(=C\\c2ccc(OC)c(OC)c2)S3)CC1", "inhibition": "11.8% (inactive)"}
{"smiles": "O=C(NC1CCCC1)C1CC(=O)N(c2ccc(F)cc2)C1", "note": "(configuration not stated)", "inhibition": "5.96% (inactive)"}
{"smiles": "C=CCNC(=S)/N=c1/ccccn1Cc1ccccc1", "inhibition": "36.1% (inactive)"}
{"smiles": "C=C(C)COc1ccc(-c2n[nH]c(C)c2-c2ccccc2)c(O)c1", "inhibition": "-19.2% (inactive)"}
{"smiles": "O=C1CC(Sc2ncn[nH]2)C(=O)N1c1ccccc1", "note": "(configuration not stated)", "inhibition": "23.3% (inactive)"}
{"smiles": "Cc1cc(C)c(S(=O)(=O)N2CCCC2CNC(=O)c2ccc3c(c2)OCO3)c(C)c1", "note": "(configuration not stated)", "inhibition": "-2.11% (inactive)"}
{"smiles": "O=C(Nc1cccc(NC(=O)c2ccco2)c1)c1cnccn1", "inhibition": "21.9% (inactive)"}
{"smiles": "O=C(COC(=O)c1c2c(nc3ccccc13)CCCC2)c1ccc(Br)s1", "inhibition": "-9.74% (inactive)"}
{"smiles": "CCCCn1c(N)c(N(Cc2ccccc2OC)C(=O)COc2cc(C)ccc2Cl)c(=O)[nH]c1=O", "inhibition": "6.73% (inactive)"}
{"smiles": "Cc1ccc(C(=O)NC(=S)NCc2cccnc2)cc1", "inhibition": "14.1% (inactive)"}
{"smiles": "CCc1ccccc1NC(=O)NCCN1CCCCC1", "inhibition": "1.39% (inactive)"}
{"smiles": "CC(OC(=O)c1ccc(-n2cnnn2)cc1)C(=O)NCc1ccccc1", "note": "(configuration not stated)", "inhibition": "-10.5% (inactive)"}
{"smiles": "CCN1CCN(C(c2cccnc2)c2cc(Cl)c3cccnc3c2O)CC1", "note": "(configuration not stated)", "inhibition": "57.7% (active)"}
{"smiles": "COC(=O)C1[C@H]2SC(C)(C)C(C(=O)OC)N2C(=O)N1Cc1nc2ccccc2s1", "note": "(some centres not stated)", "inhibition": "-4.35% (inactive)"}
{"smiles": "Cc1ccc(C(=O)C[n+]2cc(-c3ccccc3)n3c2CCCCC3)cc1", "inhibition": "45.3% (inactive) and 65.4% (active)"}
{"smiles": "N#Cc1ccc(-c2ccc(Cl)cc2)nc1Oc1ccc(F)cc1", "inhibition": "14.3% (inactive)"}
{"smiles": "O=S(=O)(Nc1ccc(O)c2ccccc12)c1ccc(OC(F)(F)F)cc1", "inhibition": "8.4% (inactive)"}
{"smiles": "Cc1nc(Nc2ccccc2F)c2nnn(Cc3ccccc3Cl)c2n1", "inhibition": "-8.04% (inactive)"}
{"smiles": "CN(N)c1nc(N2CCCC2)nc(N2CCCC2)n1", "inhibition": "-9.95% (inactive)"}
{"smiles": "CCc1nc(NCCO)c(C#N)c2c1CCCC2", "inhibition": "-15% (inactive)"}
{"smiles": "COc1cc(NC(=O)CCNC(=O)Cn2ccc3ccccc3c2=O)cc(OC)c1OC", "inhibition": "-1.49% (inactive)"}
{"smiles": "Cc1ccc(NC(=O)CSCC(=O)Nc2sccc2C#N)cc1", "inhibition": "-1.58% (inactive)"}
{"smiles": "COc1cc(C2/C(=C(\\O)c3ccc4c(c3)CC(C)O4)C(=O)C(=O)N2c2nnc(C)s2)cc(OC)c1OC", "note": "(configuration not stated)", "inhibition": "-5.79% (inactive)"}
{"smiles": "COc1ccccc1CCNC(=O)C1CCN(C(=O)/C=C/c2ccccc2)CC1", "inhibition": "-2.7% (inactive)"}
{"smiles": "COC(=O)c1[nH]c2ccccc2c1NC(=O)CN1CCCc2ccccc21", "inhibition": "67.6% (active)"}
{"smiles": "CCS(=O)(=O)c1ccc(C(=O)NC)c(Cl)c1Cl", "inhibition": "-1.91% (inactive)"}
{"smiles": "CC(Nc1nc(N2CCOCC2)nc2ccccc12)c1ccccc1", "note": "(configuration not stated)", "inhibition": "31.7% (inactive)"}
{"smiles": "CN1CCN(CC(=O)C23CC4CC(CC(C4)C2)C3)CC1", "inhibition": "56.4% (active)"}
{"smiles": "Cc1ccc(NC(=O)/C(=C/c2ccc([N+](=O)[O-])cc2)NC(=O)c2ccccc2)cc1", "inhibition": "1.7% (inactive)"}
{"smiles": "Cc1csc(=O)n1CC(=O)OCC(=O)N(CC(C)C)c1c(N)n(Cc2ccccc2)c(=O)[nH]c1=O", "inhibition": "-7.8% (inactive)"}
{"smiles": "O=C(CSc1ncccn1)NCCc1ccccc1", "inhibition": "-13.3% (inactive)"}
{"smiles": "O=C(c1ccncc1)N1CCN(S(=O)(=O)c2cccc([N+](=O)[O-])c2)CC1", "inhibition": "25.7% (inactive)"}
{"smiles": "COCCn1cnc2c1c(=O)n(Cc1ccc(Br)cc1)c(=O)n2Cc1ccccc1", "inhibition": "19.6% (inactive)"}
{"smiles": "CCC(C(=O)NCc1ccc(OC)cc1)n1nc(C)n2c(cc3occc32)c1=O", "note": "(configuration not stated)", "inhibition": "-2.81% (inactive)"}
{"smiles": "COc1ccccc1NC(=O)CN(c1ccccc1OC)S(=O)(=O)c1ccccc1", "inhibition": "2.04% (inactive)"}
{"smiles": "COc1ccc(Cc2nnc(SCC(=O)Nc3ccc(C)c(Cl)c3)[nH]c2=O)cc1", "inhibition": "23.1% (inactive)"}
{"smiles": "O=C(NC(=S)N1CCCCC1c1cccnc1)c1ccccc1", "note": "(configuration not stated)", "inhibition": "46.1% (inactive)"}
{"smiles": "Cc1onc(-c2ccccc2Cl)c1C(=O)N(Cc1ccc(N(C)C)cc1)C(C)C", "inhibition": "37.7% (inactive)"}
{"smiles": "COc1ccc(CN2CCCC(C(=O)c3ccc(Cl)cc3)C2)cc1Cn1cncn1", "note": "(configuration not stated)", "inhibition": "67.8% (active)"}
{"smiles": "COCCCNC(NC(=O)c1ccc(OC)cc1)C(Cl)(Cl)Cl", "note": "(configuration not stated)", "inhibition": "-20.9% (inactive)"}
{"smiles": "COc1ccc(NC(=O)C(=O)NCC(c2ccco2)N2CCc3ccccc3C2)cc1", "note": "(configuration not stated)", "inhibition": "9.29% (inactive)"}
{"smiles": "Clc1ccc(-c2cc(-c3ccccn3)on2)c(Cl)c1", "inhibition": "14.9% (inactive)"}
{"smiles": "Cc1ccc(-c2noc(CSc3nnc(-c4ccncc4)n3-c3ccc(F)cc3)n2)cc1", "inhibition": "9.52% (inactive)"}
{"smiles": "CC(C)=NN1C(=O)c2ccccc2NC1(C)C", "inhibition": "-9.69% (inactive)"}
{"smiles": "CCOc1ccc(NC(=O)CCC(=O)N/N=C/c2ccc([N+](=O)[O-])s2)cc1", "inhibition": "50.6% (inactive)"}
{"smiles": "Cc1cc(-c2ccc(/C=N/n3cnnc3)o2)c([N+](=O)[O-])cc1C", "inhibition": "-3.12% (inactive)"}
{"smiles": "CC1=NCCN1S(=O)(=O)c1cccc([N+](=O)[O-])c1", "inhibition": "7.48% (inactive)"}
{"smiles": "N#Cc1c(/N=C/N2CCCC2)oc(-c2ccccc2)c1-c1ccccc1", "inhibition": "37.2% (inactive)"}
{"smiles": "COc1ccc(CCNC(=O)C(=O)NCC2CCCN2S(=O)(=O)c2cccs2)cc1OC", "note": "(configuration not stated)", "inhibition": "17.5% (inactive)"}
{"smiles": "COc1ccc(-c2cc(C(=O)N3CCN(Cc4ccc5c(c4)OCO5)CC3)on2)cc1OC", "inhibition": "-12.7% (inactive)"}
{"smiles": "Cc1ccc(CN(Cc2cccnc2)C(=S)Nc2cccc(Cl)c2C)cc1", "inhibition": "3% (inactive)"}
{"smiles": "O=C(/C(=C/c1cccc(Cl)c1)c1nc2ccccc2[nH]1)c1ccccc1", "inhibition": "68.4% (active)"}
{"smiles": "Cc1oc(C)c(C(=O)NCCCC(=O)O)c1C(=O)NCCCC(=O)O", "inhibition": "-21.2% (inactive)"}
{"smiles": "N#C/C(=C\\c1ccccc1C(F)(F)F)C(=O)Nc1ccccc1F", "inhibition": "-1.24% (inactive)"}
{"smiles": "CC(C(=O)NCC1CCCCC1)N(C)Cc1cccc(Cl)c1", "note": "(configuration not stated)", "inhibition": "10.6% (inactive)"}
{"smiles": "c1ccc(Nc2nc(-c3ccncc3)cs2)nc1", "inhibition": "64% (active)"}
{"smiles": "O=C(NCc1ccncc1)NC12CC3CC(CC(C3)C1)C2", "inhibition": "-15.8% (inactive)"}
{"smiles": "CCN(CC(=O)Nc1cc(Cl)ccc1C)C(=O)CSCc1ccc(C)cc1", "inhibition": "7.73% (inactive)"}
{"smiles": "CCC(=C/c1sc2ccc3ccccc3c2[n+]1C)/C=C1\\Sc2ccc3ccccc3c2N1C", "inhibition": "65.5% (active)"}
{"smiles": "CC(=O)N1CCN(CC(C)(C)NS(=O)(=O)c2ccc(C)cc2)CC1", "inhibition": "11.8% (inactive)"}
{"smiles": "COC(=O)c1cc(NC(=O)c2nn(C)c(=O)c3ccccc23)cc(C(=O)OC)c1", "inhibition": "-14.3% (inactive)"}
{"smiles": "COC(=O)C1=CN(Cc2ccc(OC)cc2)C=C(C(=O)OC)C1c1ccc(O)c(OC)c1", "inhibition": "11.3% (inactive)"}
{"smiles": "Cc1ccc(NS(=O)(=O)c2ccc(C)c(NC(=O)COc3ccc4ccccc4c3)c2)c(C)c1", "inhibition": "30.6% (inactive)"}
{"smiles": "O=C(NNC(=O)c1cc(-c2ccccc2Cl)nc2ccccc12)c1csc(N2CCOCC2)n1", "inhibition": "-2.25% (inactive)"}
{"smiles": "O=C(Cc1c(F)cccc1Cl)Nc1ncc([N+](=O)[O-])s1", "inhibition": "50.4% (inactive)"}
{"smiles": "Cc1cccc(C(=O)OC(C)CN2CCN(C)CC2)c1", "note": "(configuration not stated)", "inhibition": "56.8% (active)"}
{"smiles": "Cc1cc(C(=O)N/N=C/c2ccc(N3CCOCC3)cc2)c(C)o1", "inhibition": "0.447% (inactive)"}
{"smiles": "NC(N)=Nc1nc(-c2ccccc2)c2cc(Cl)ccc2n1", "inhibition": "65.4% (active)"}
{"smiles": "COc1ccc(-c2ccc(Nc3ccc(S(=O)(=O)N4CCCC4)cc3)nn2)cc1OC", "inhibition": "14.2% (inactive)"}
{"smiles": "Cc1nn(C)cc1/C=N/NC(=O)c1sc2ccccc2c1Cl", "inhibition": "-4.55% (inactive)"}
{"smiles": "Cc1cc(Nc2cc(N3CCN(C)CC3)nc(Sc3ccc(NC(=O)C4CC4)cc3)n2)n[nH]1", "inhibition": "26.9% (inactive)"}
